Screening data deposited in PubChem by several laboratories.
PPC-1+TRAIL kill = PPC-1 cancer cell killing with TRAIL present; AID 1443; 220,000 compounds, 0.41% hits; PPC-1 cells + TRAIL, ATPLite viability luminescence; cell killing (% activity), % at 4 µM or 5 µM;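 active = cell killing above 50% in the first pass at 4 µM, then a duplicate retest at 5 µM averaging 50% or more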
STAT3 activator = increases IL-6 driven STAT3 reporter signal; U3A cells, IL-6 STAT3-luciferase reporter, luminescence; 100% = signal with IL-6 EC80 alone; activation (% of control), % at 5.6 µM; 190,000 compounds, 0.91% hits;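 active = activation above the screen-wide mean of compound activation plus 3 SD, cut at about 130% in these data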
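Test system: STAT3-luciferase reporter U3A cells; Detection: reporter luminescence signal; Times: 1 h compound pre-exposure, 6 h IL-6 stimulation, 37 °C; Benchmarks: IL-6-only high control; Also added: IL-6 stimulus at 33 ng/mL final.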
C8 TRAIL sens = sensitizes caspase-8 expressing cells to TRAIL; NB7+C8 cells + TRAIL, ATPlite viability luminescence; inhibition (viability loss, TRAIL sensitization), % at 10 µM; 360,000 compounds, 1% hits; AID 624354;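 active = compounds causing at least 50% loss of cell viability in the single-dose screen, relative to plate controls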
STAT3 inh-1 = STAT3 signaling inhibition | U3A cells, IL-6 STAT3-luciferase reporter, luminescence; host cell line lacks STAT1 | inhibition, % at 5.5 µM | 190,000 compounds, 0.89% hits;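 active = inhibition above the mean inhibition across all screened compounds plus 3 SD, cut at about 44% in these data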
STAT1 inh = inhibitors of IFN-gamma induced STAT1 signaling. NIH 3T3 STAT1-luciferase reporter, luminescence. inhibition, % at 5.5 µM. 200,000 compounds, 0.35% hits. AID 920;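 active = inhibition above a set limit, the mean inhibition across all tested compounds plus 3 SD, cut at about 34% in these data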
STAT3 inh-2 = STAT3 inhibition, confirmation assay; inhibition, % at 5.7 µM; shares compounds with STAT3 inh-1; AID 1265; U3A cells, IL-6 STAT3 luciferase reporter, luminescence; cell line lacks STAT1; 1,200 compounds, 45% hits;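 active = inhibition above the hit cutoff computed for the primary STAT3 screen, cut at about 44% in these data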
NFkB inh 2 = counter-screen for STAT3 inhibitors: NF-kappaB inhibition. shares compounds with STAT3 inh-1. HEK293T NF-kB luciferase reporter, TNF-alpha induced. inhibition, % at 5.7 µM. 1,200 compounds, 36% hits;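 active = inhibition above the mean of solvent-only control wells plus 3 SD, cutoff set per campaign, cut at about 13% in these data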
STAT1 inh STAT3c = counter-screen for STAT3 inhibitors: STAT1 inhibition; 1,200 compounds, 27% hits; inhibition, % at 5.7 µM; shares compounds with STAT3 inh-1; NIH 3T3 STAT1-luciferase reporter, IFN-gamma induced, luminescence;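 active = inhibition above the mean plus 3 SD of solvent-only control wells, limit set per screening run, cut at about 16% in these data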
Each line names hits and unclear results; the compound was inactive in the other large screens (follow-up assays come after a bar, where shown). A selection: hits, their analogues and other compounds. The true share with any hit is near 1.8%.

Clc1ccc(OCc2cc(-c3ccccc3)no2)c(Cl)c1	STAT3 inh-1 76 | STAT3 inh-2 46 | NFkB inh 2 inactive | STAT1 inh STAT3c inactive
CCCCCCCCN1C(=O)[C@H](CC(=O)NCc2ccc(C)o2)C[C@@]2(C(=O)OCC)CCC=C12	none (no result: PPC-1+TRAIL kill, STAT3 activator, STAT3 inh-1, STAT1 inh)
CN(C)S(=O)(=O)c1ccc(C(=O)Nc2nc(-c3cccs3)cs2)cc1	STAT3 inh-1 53 | STAT3 inh-2 44 | NFkB inh 2 inactive | STAT1 inh STAT3c inactive
CCOc1ccc(C(=O)NCCc2ccccc2)cc1	STAT3 inh-1 55 | STAT3 inh-2 inactive | NFkB inh 2 inactive | STAT1 inh STAT3c inactive
O=C(O)c1ccc2ncsc2c1	none (no result: STAT3 activator, STAT3 inh-1, STAT1 inh)
COc1ccc(CNC(=O)c2cc3c(C)nc4ccccc4c3o2)c(OC)c1	STAT3 inh-1 79 | STAT3 inh-2 60 | NFkB inh 2 15 | STAT1 inh STAT3c 20
Cc1ccc(S(=O)(=O)Nc2nc3ccccc3s2)cc1	none
CC(C)C[C@H]1CNC(=O)C(=O)N1C[C@H]1CCCN1C[C@H](CC(C)C)N1C[C@H](CC(C)C)N(CCc2ccccc2)C(=O)C1=O	none (no result: PPC-1+TRAIL kill, STAT3 activator, STAT3 inh-1, STAT1 inh)
C=CCN=C1NN=C(c2cc(C)n(CCOC)c2C)CS1	STAT3 inh-1 78 | STAT3 inh-2 inactive | NFkB inh 2 inactive | STAT1 inh STAT3c inactive
COc1ccc(NC(=O)c2cc(C(C)C)on2)c(OC)c1	none
CC(=O)c1c(C)[nH]c(C(=O)COc2cc(C)ccc2C(C)C)c1C	STAT3 inh-1 68 | STAT3 inh-2 73 | NFkB inh 2 21 | STAT1 inh STAT3c 22
C/C(=N\Nc1ccc(Cl)cc1)c1ccncc1	none (no result: PPC-1+TRAIL kill, STAT3 activator, STAT3 inh-1, STAT1 inh)
O=C(Nc1ccc(-c2nc3ccccc3[nH]2)cc1)C1CCCO1 (stereo not given)	C8 TRAIL sens 73, STAT3 inh-1 68 | STAT3 inh-2 inactive | NFkB inh 2 inactive | STAT1 inh STAT3c inactive
CCOC(=O)N1N=C(c2ccc(OC)cc2)CC1(O)C(F)(F)F (stereo not given)	none
O=NN(CCc1ccncc1)c1ccc(OCc2ccccc2)cc1	STAT3 inh-1 63 | STAT3 inh-2 57 | NFkB inh 2 19 | STAT1 inh STAT3c inactive
COc1ccc2[nH]c3c(c2c1)CCn1c-3nc2ccccc2c1=O	STAT3 inh-1 51 | STAT3 inh-2 inactive | NFkB inh 2 inactive | STAT1 inh STAT3c inactive
CCCN1C(=O)C(O)(c2c(C)[nH]c3ccccc23)c2ccccc21 (stereo not given)	none (no result: STAT3 activator, STAT3 inh-1, STAT1 inh)
Cc1ccc2c(c1)C(N1CCCC1=O)CC(c1ccco1)N2 (stereo not given)	C8 TRAIL sens 48, STAT3 inh-1 70 | STAT3 inh-2 inactive | NFkB inh 2 inactive | STAT1 inh STAT3c inactive
COc1cccc(CNC(=O)c2cc3c(C)nc4ccccc4c3o2)c1	STAT3 inh-1 46 | STAT3 inh-2 inactive | NFkB inh 2 inactive | STAT1 inh STAT3c inactive
CCc1ccc(CNC(=O)c2cc3c(C)nc4ccccc4c3o2)cc1	STAT3 inh-1 52 | STAT3 inh-2 inactive | NFkB inh 2 inactive | STAT1 inh STAT3c inactive
COc1cc2c(cc1NC(=O)C(C)N1CCN(S(=O)(=O)c3ccc(C)c(C)c3)CC1)oc1ccccc12 (stereo not given)	none
CC1CCC(NC(=O)CSc2nncn2C)CC1 (stereo not given)	none (no result: PPC-1+TRAIL kill, STAT3 activator, STAT3 inh-1, STAT1 inh)
Oc1ccccc1-c1cc(-c2ccc3c(c2)OCCO3)n[nH]1	C8 TRAIL sens 53, STAT3 inh-1 55 | STAT3 inh-2 inactive | NFkB inh 2 inactive | STAT1 inh STAT3c inactive
CCCCC1CC(=O)NC1(C(=O)OCC)C(=O)OCC (stereo not given)	none (no result: PPC-1+TRAIL kill, STAT3 activator, STAT3 inh-1, STAT1 inh)
Cc1nc(-c2ccc(C(=O)Nc3cccc(Br)c3)cc2)cs1	C8 TRAIL sens 78, STAT3 inh-1 88 | STAT3 inh-2 81 | NFkB inh 2 inactive | STAT1 inh STAT3c inactive
COc1cccc(CN2CC(C(=O)NCCc3nccs3)CCC2=O)c1 (stereo not given)	none (no result: PPC-1+TRAIL kill, STAT3 activator, STAT3 inh-1, STAT1 inh)
NC(=O)c1ccccc1N/C=C/C(=O)c1ccccc1	C8 TRAIL sens 57, STAT3 inh-1 49 | STAT3 inh-2 inactive | NFkB inh 2 inactive | STAT1 inh STAT3c inactive
C=CCn1c(C)cc(C2=NNC(=NC(C)(C)C)SC2)c1C	C8 TRAIL sens 70, STAT3 inh-1 58 | STAT3 inh-2 45 | NFkB inh 2 28 | STAT1 inh STAT3c inactive
CC(=O)c1cn(CC(=O)Nc2ccc(C)c(C)c2)c2ccccc12	STAT3 inh-1 67 | STAT3 inh-2 53 | NFkB inh 2 19 | STAT1 inh STAT3c 18
CC1(C)NC(=O)N(CC(=O)OCC(=O)NC(=O)c2ccccc2)C1=O	none (no result: PPC-1+TRAIL kill, STAT3 activator, STAT3 inh-1, STAT1 inh)
COc1ccccc1OCC(=O)c1[nH]c(C)c(C(C)=O)c1C	STAT3 inh-1 56 | STAT3 inh-2 46 | NFkB inh 2 inactive | STAT1 inh STAT3c inactive
O=C(Nc1cccnc1Cl)c1ccc(Cl)cc1	none (no result: PPC-1+TRAIL kill, STAT3 activator, STAT3 inh-1, STAT1 inh)
O=C(C1CCC1)N1CCc2cc(S(=O)(=O)Nc3ccc4c(c3)OCCO4)ccc21	STAT3 inh-1 65 | STAT3 inh-2 50 | NFkB inh 2 inactive | STAT1 inh STAT3c 21
CCCCCc1ccc(OCCOCCn2c[n+](C)c3ccccc32)c(CCCCC)c1	STAT3 inh-1 56 | STAT3 inh-2 66 | NFkB inh 2 16 | STAT1 inh STAT3c 23
CCc1c(C)nc2ncnn2c1Nc1ccc(C)cc1	none (no result: PPC-1+TRAIL kill, STAT3 activator, STAT3 inh-1, STAT1 inh)
CO[C@@H]1CN(C)C(=O)c2ccc(NC(=O)C3CCCC3)cc2OC[C@@H](C)N(Cc2ccc(F)cc2)C[C@H]1C	none (no result: PPC-1+TRAIL kill, STAT3 activator, STAT3 inh-1, STAT1 inh)
Cc1ccc(NC2=Nc3ccccc3CS2)cc1	C8 TRAIL sens 55, STAT3 inh-1 59 | STAT3 inh-2 inactive | NFkB inh 2 inactive | STAT1 inh STAT3c inactive
CC(=O)c1c(C)[nH]c(C(=O)OCC(=O)Nc2ccc(Cl)cc2[N+](=O)[O-])c1C	STAT3 inh-1 57 | STAT3 inh-2 73 | NFkB inh 2 28 | STAT1 inh STAT3c 28
Cc1ccn2cc(-c3cc4ccccc4oc3=O)nc2c1	STAT3 inh-1 75 | STAT3 inh-2 44 | NFkB inh 2 27 | STAT1 inh STAT3c inactive
CCc1ccc(N2CC(C(=O)OCC(=O)Nc3ccc(C(C)=O)cc3)CC2=O)cc1 (stereo not given)	none (no result: PPC-1+TRAIL kill, STAT3 activator, STAT3 inh-1, STAT1 inh)
Cc1sc(NC(=O)CN2CCOCC2)nc1-c1ccc2c(c1)CCN2S(=O)(=O)c1ccccc1	STAT3 inh-1 66 | STAT3 inh-2 52 | NFkB inh 2 22 | STAT1 inh STAT3c 20
O=C(Nc1cccc(C(=O)N2CCN(Cc3ccccc3)CC2)c1)c1ccccc1	none
O=c1c2[nH]c3ccc(F)cc3c2ncn1Cc1ccncc1	none (no result: STAT3 activator, STAT3 inh-1, STAT1 inh)
Cc1ccc(C(=O)CSc2cnc3ccccc3n2)cc1C	STAT3 inh-1 54 | STAT3 inh-2 inactive | NFkB inh 2 inactive | STAT1 inh STAT3c inactive
O=C1c2ccc(Br)cc2C(=O)N1c1ccc(Cc2ccncc2)cc1	STAT3 inh-1 59 (no result: PPC-1+TRAIL kill) | STAT3 inh-2 59 | NFkB inh 2 inactive | STAT1 inh STAT3c inactive
COC1=C(N)C(=O)c2nc(-c3nc(C(=O)O)c(C)c(-c4ccc(OC)c(OC)c4O)c3N)ccc2C1=O	STAT3 inh-1 106 (no result: C8 TRAIL sens) | STAT3 inh-2 103 | NFkB inh 2 97 | STAT1 inh STAT3c 85
Nc1nnc(SCC(=O)c2ccco2)s1	none
